Data set [1] in a line: (§1) Displacement of [125I]-Tyr6, His5 from human LHRH1 receptor expressed in HEK 293 cells after 16 to 19 hrs by gamma counter. It is filed as cell-based. To be noted: hek293. Summed up: (§2)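 Competition binding on membranes from HEK 293 cells stably expressing human LHRH-I receptor, in HEPES buffer with CaCl2, MgCl2 and 0.5% BSA, pH 7.4. Radioligand was 120,000–240,000 cpm [125I-Tyr6,His5]LHRH with rising peptide concentrations, 16–19 h at 4 °C. Samples were filtered on PEI-soaked GF/C and gamma counted. Data were fitted to a one-site model by nonlinear regression; 3–4 experiments.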

The test system of data set [2] is HEK293. The description is as §1. It is filed as cell-based. Summed up: as §2
The nature of data set [3]: Metabolic stability in mouse renal epithelial cell membranes assessed as compound remaining at 10 nM measured at 30 mins. To be noted: for remaining at 0.5 h, 0.01 µM: renal epithelial cell membranes, read-out: Stability. The data set is classed as ADME, cell-based. The procedure, abridged:
(§3)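 Mouse kidney membranes (100,000 × g pellet) in 20 mM phosphate/100 mM NaCl, pH 7.4, at 4 mg/ml protein, incubated with 10 nM peptide at 37 °C with shaking. Sampling at 0, 30, 60 and 120 min was stopped with acetonitrile. LC-MS/MS (MRM) peak areas are expressed relative to t = 0 (100%).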

In data set [4] the test system is Plasma. Nature of the data set: Metabolic stability in overnight fasted C57BL/6N mouse plasma at 1 mg/kg, ip. The data set is classed as ADME, organism-based. The arrangement: dose 1 mg/kg, route intraperitoneal. The settings on record: in vivo. Summed up: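 Plasma peptide stability in vivo: fasted male C57BL/6 mice received 1 mg kg-1 i.p. in saline. Cardiac-puncture plasma was collected at 1, 2, 4 and 6 h (n = 5). Peptide was measured by LC-MS/MS after protein precipitation.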

A short description of data set [5]: Cmax in overnight fasted C57BL/6N mouse at 1 mg/kg, ip. It is filed as ADME, organism-based. The arrangement: dose 1 mg/kg, route intraperitoneal. To be noted: in vivo. Summed up:
(§4)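 Male C57BL/6 mice, fasted 12 h overnight, given 1 mg kg-1 i.p. in saline. Blood was taken by cardiac puncture under isoflurane at 1, 2, 4 and 6 h post-dose (n = 5). Plasma was deproteinized and peptide was quantified by LC-MS/MS (MRM) against an internal standard using nine-point calibration curves. Parameters were derived from the plasma concentration–time data.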

Data set [6] can be described thus: Half life in overnight fasted C57BL/6N mouse at 1 mg/kg, ip. The arrangement: dose 1 mg/kg, route intraperitoneal. It is filed as ADME, organism-based. To be noted: in vivo. Summed up: as §4
Data set [7] is described as follows: AUC in overnight fasted C57BL/6N mouse at 1 mg/kg, ip. The data set is classed as ADME, organism-based. Details: dose 1 mg/kg, route intraperitoneal. The settings on record: plasma. Summed up:
as §4

Data set [8] can be described thus: Drug excretion in overnight fasted C57BL/6N mouse assessed as elimination rate constant at 1 mg/kg, ip. To be noted: in vivo, read-out: Drug excretion (converted). Details: dose 1 mg/kg, route intraperitoneal. The data set is classed as ADME, organism-based. The procedure, abridged: as §4
The nature of data set [9]: Metabolic stability in overnight fasted C57BL/6N mouse plasma assessed as compound remaining at 50 ng/mL, ip. It is filed as ADME, cell-free. The settings on record: read-out: Stability. Summed up:
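Recovery of spiked peptide from mouse plasma at 5 and 50 ng/mL. Plasma was extracted by protein precipitation and analysed by LC-MS/MS with an internal standard.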

Data set [10] relates to Mus musculus. The experiment in a line: Agonist activity at LHRH1 receptor in C57BL/6N mouse assessed as testosterone AUC (1 to 6 hrs) at 1 mg/kg, ip. The data set is classed as functional. The settings on record: route intraperitoneal. Summed up:
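Male C57BL/6N mice were dosed 1 mg kg-1 i.p. with saline vehicle controls (n = 5). Cardiac-puncture plasma was taken at 1, 2, 4 and 6 h. Testosterone was quantified by LC-MS/MS with a dexamethasone internal standard, calibrated 0.05–100 ng mL-1. AUC was computed over 1–6 h; mean ± SD.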

Data set [11] relates to Mus musculus. The experiment in a line: Agonist activity at LHRH1 receptor in C57BL/6N mouse assessed as release of testosterone in plasma at 1 ug/kg, ip. The data set is classed as functional, organism-based. The procedure, abridged:
(§5)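 Male C57BL/6N mice were pretreated i.p. with saline. After 15 min, peptide was given i.p. at 1 or 100 µg kg-1 (n = 5). Plasma testosterone was measured by LC-MS/MS with a dexamethasone internal standard.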

The test system of data set [12] is Mus musculus. Nature of the data set: Agonist activity at LHRH1 receptor in C57BL/6N mouse assessed as release of testosterone in plasma at 1 ug/kg, ip in presence of cetrorelix. The data set is classed as functional, organism-based. Summed up:
(§6)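 Male C57BL/6N mice first received cetrorelix 1 mg kg-1 i.p. After 15 min, peptide was given i.p. at 1 or 100 µg kg-1 (n = 5). Plasma testosterone was quantified by LC-MS/MS with a dexamethasone internal standard.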

A short description of data set [13]: Analytical recovery in overnight fasted C57BL/6N mouse plasma assessed as compound recovered at 5 ng/mL, ip.
Data set [14] is described as follows: Metabolic stability in mouse renal epithelial cell membranes assessed as compound remaining at 10 nM measured at 120 mins. To be noted: read-out: Stability. The data set is classed as ADME, cell-based. The procedure, abridged: as §3
Data set [15] in a line: Tmax in overnight fasted C57BL/6N mouse at 1 mg/kg, ip. The arrangement: dose 1 mg/kg, route intraperitoneal. To be noted: in vivo. It is filed as ADME, organism-based. The procedure, abridged:
as §4

Data set [16] deals with Mus musculus. The experiment in a line: Agonist activity at LHRH1 receptor in C57BL/6N mouse assessed as release of testosterone in plasma at 100 ug/kg, ip. The data set is classed as functional, organism-based. The procedure, abridged:
as §5

Data set [17] has as its system Mus musculus. Nature of the data set: Agonist activity at LHRH1 receptor in C57BL/6N mouse assessed as release of testosterone in plasma at 100 ug/kg, ip in presence of cetrorelix. It is filed as functional, organism-based. Summed up: as §6

The source made the active and inactive calls.

A word on the pIC50: it is −log10 of the IC50, conventionally taken in molar units. For `COc1ccc(C[C@@H]2NC(=O)[C@H](CO)NC(=O)[C@H](Cc3c[nH]c4ccccc34)NC(=O)[C@H](Cc3cnc[nH]3)NC(=O)[C@@H]3CCCN3C(=O)CC(C)NC(=O)[C@@H]3CCN3C(=O)[C@H](CCCNC(=N)N)NC(=O)[C@H](CC(C)C)NC(=O)[C@@H](CC(C)C)NC2=O)cc1` (some centres not stated), in [1], the pIC50 is 5.82. In addition, the inhibition result in [2] was “Dose-dependent effect”. In data set [3], the remaining at 0.5 h, 0.01 µM stood at 90%.

As to `CC(C)C[C@H](NC(=O)CNC(=O)[C@H](Cc1ccc(O)cc1)NC(=O)[C@H](CO)NC(=O)[C@H](Cc1c[nH]c2ccccc12)NC(=O)[C@H](Cc1cnc[nH]1)NC(=O)[C@@H]1CCC(=O)N1)C(=O)N[C@@H](CCCNC(=N)N)C(=O)N1CCC[C@H]1C(=O)NCC(N)=O` [GONADORELIN], the inhibition result in [2] is “Dose-dependent effect”. In addition, the Stability entry in data set [3] (epithelial cell, 0.5 h, 0.01 µM) is listed as “Unstable”.

The compound `COc1ccc(C[C@@H]2NC(=O)[C@H](CO)NC(=O)[C@H](Cc3c[nH]c4ccccc34)NC(=O)[C@H](Cc3cnc[nH]3)NC(=O)[C@@H]3CCCN3C(=O)CNC(=O)[C@@H]3CCN3C(=O)[C@H](CCCNC(=N)N)NC(=O)[C@H](CC(C)C)NC(=O)[C@@H](Cc3c[nH]c4ccccc34)NC2=O)cc1` returned a pIC50 in [1] of 5.58. Moreover, in data set [2], the inhibition entry is “Dose-dependent effect”. Further, in data set [3], the remaining at 0.5 h, 0.01 µM came to 68%.

Compound `COc1ccc(C[C@@H]2NC(=O)[C@H](CO)NC(=O)[C@H](Cc3c[nH]c4ccccc34)NC(=O)[C@H](Cc3cnc[nH]3)NC(=O)[C@@H]3CCCN3C(=O)CCCCCNC(=O)C[C@H](C)NC(=O)[C@@H]3CCCN3C(=O)[C@H](CCCNC(=N)N)NC(=O)[C@H](CC(C)C)NC(=O)[C@@H](CC(C)C)NC2=O)cc1` returned a pIC50 in [1] of 5.54. The inhibition entry in [2] was “Dose-dependent effect”. Besides, in data set [3], the remaining at 0.5 h, 0.01 µM is 90%.

Usually Cmax stands for the peak of the concentration-time curve. In general, half-life refers to the time needed for the level to fall by half in the phase considered. A lower half-life goes with fast loss. A word on the AUC: it is the area under the concentration-time curve, a measure of exposure. Low values mean less exposure, high ones more exposure. `CCNC(=O)[C@@H]1CCCN1C(=O)[C@H](CCCNC(=N)N)NC(=O)[C@H](CC(C)C)NC(=O)[C@@H](CC(C)C)NC(=O)[C@H](Cc1ccc(O)cc1)NC(=O)[C@H](CO)NC(=O)[C@H](Cc1c[nH]c2ccccc12)NC(=O)[C@H](Cc1c[nH]cn1)NC(=O)[C@@H]1CCC(=O)N1` [LEUPROLIDE] yielded a pIC50 in data set [1] of 9.12. Moreover, the inhibition entry in data set [2] was “Dose-dependent effect”. The remaining at 0.5 h, 0.01 µM in data set [3] came out at 3%. The Stability entry in [4] is given as “Stable”. This compound also gave a Cmax in [5] of 190 ng/mL. The same compound gave a half-life in data set [6] of 42 min. The compound also showed an AUC in data set [7] of 138 ng·h/mL. In [8], the k el is 0.000278 s⁻¹. In addition, the remaining at 50 ng/mL in [9] was over 90%. For the same compound, the Activity in data set [10] was 244.1 ng·h/mL. Also, the result in [11] was Active. The outcome in [12] was inactive. In data set [13], the recovered at 5 ng/mL was over 90%.

One may read the Tmax as the time from dosing to the highest level. Regarding `CC(C)C[C@@H]1NC(=O)[C@@H](CC(C)C)NC(=O)[C@H](Cc2ccc(O)cc2)NC(=O)[C@H](CO)NC(=O)[C@H](Cc2c[nH]c3ccccc23)NC(=O)[C@H](Cc2cnc[nH]2)NC(=O)[C@@H]2CCCN2C(=O)C[C@H](C)NC(=O)[C@@H]2CCCN2C(=O)[C@H](CCCNC(=N)N)NC1=O`, the negative logarithm of the IC50 (pIC50) in data set [1] was 6.17. In addition, the inhibition result in data set [2] was “Dose-dependent effect”. For the same compound, the remaining at 0.5 h, 0.01 µM in data set [3] was 100%. Also, the remaining at 2 h, 0.01 µM in data set [14] was determined as 100%. In data set [4], the Stability entry is “Stable”. In data set [5], this compound yielded a Cmax of 834 ng/mL. For the same compound, the Tmax in [15] turned out to be 60 min. The same compound showed a half-life in data set [6] of 30 min. Besides, in data set [7], the AUC is 808 ng·h/mL. The k el in data set [8] is 0.000278 s⁻¹. In data set [9], the remaining at 50 ng/mL was over 90%. Moreover, the Activity in data set [10] is 61.1 ng·h/mL. For the same compound, the result in [16] was Active. Moreover, the outcome in [17] was inactive. Further, the recovered at 5 ng/mL in [13] is over 90%.

`CC(C)C[C@@H]1NC(=O)[C@@H](CC(C)C)NC(=O)[C@H](Cc2ccc(O)cc2)NC(=O)[C@H](CO)NC(=O)[C@H](Cc2c[nH]c3ccccc23)NC(=O)[C@H](Cc2cnc[nH]2)NC(=O)[C@@H]2CCCN2C(=O)CCCCCNC(=O)C[C@H](C)NC(=O)[C@@H]2CCCN2C(=O)[C@H](CCCNC(=N)N)NC1=O` had a pIC50 in data set [1] of 5.31. In addition, the inhibition entry in [2] was “Dose-dependent effect”. In [3], the remaining at 0.5 h, 0.01 µM worked out at 72%.

The values above are taken from ChEMBL document CHEMBL2150946, “Rationally designed cyclic analogues of luteinizing hormone-releasing hormone: enhanced enzymatic stability and biological properties” (Eur J Med Chem, 2012).
